# The source made the active and inactive calls. No cut-off for these calls is given here.
# Tests used:
# [1] = Toxicity in brine shrimp at 100 ug/mL; type: organism-based; details: artemia, in vivo; read-out: Activity
# HeLa S3 = assay: (§1) Cytotoxicity against human HeLaS3 cells after 72 hrs by WST1 assay; type: functional, cell-based
# Procedure, shortened: (§2)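 HeLa S3 cells seeded at 500 cells/well in minimum essential medium and cultured overnight. Compounds then added at final concentrations of 0.1, 1, 10 and 100 µM and incubated 72 h. WST-1 (Cell Counting Kit) added per manufacturer's protocol, followed by a further 2 h incubation. Absorbance read at 450 nm.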
# [2] = as §1; type: functional, cell-based; details: HeLa S3, 72 h; procedure, shortened: as §2
Compound,mortality at 100 ug/mL [1] [%],Activity (HeLa S3),IC50 [2] [µM]
CC(=O)O[C@H]1C[C@@H](OC(C)=O)[C@@]2(C)CO[C@H]3[C@@H](OC(=O)c4ccccc4)[C@@]4(C)C5=C(C)[C@H](c6ccoc6)C[C@@H]5OC(=O)C[C@@H]4[C@]1(C)[C@@H]32 [OHCHNOLIDE A],100,inactive,–
COC(=O)C[C@@H]1[C@]2(C)C3=C(C)[C@H](c4ccoc4)C[C@H]3O[C@@H]2[C@H](OC(C)=O)[C@H]2[C@](C)(C=O)[C@H](O)C[C@H](OC(=O)/C=C/c3ccccc3)[C@]12C,100,inactive,–
C/C=C(\C)C(=O)O[C@@H]1[C@@H]2OC[C@]3(C)[C@H](OC(C)=O)C[C@H](OC(=O)/C(C)=C/C)[C@@](C)([C@@H]23)[C@H]2CC(=O)O[C@H]3C[C@@H](c4ccoc4)C(C)=C3[C@]12C [1-O-DEACETYL-1-O-TIGLOYLOHCHINOLIDE B],100,–,33.8
COC(=O)C[C@@H]1[C@]2(C)C3=C(C)[C@H](c4ccoc4)C[C@H]3O[C@@H]2[C@H](OC(C)=O)[C@H]2[C@](C)(C=O)[C@H](O)C[C@H](OC(=O)c3ccccc3)[C@]12C,100,inactive,–
CC(=O)O[C@@H]1C[C@H](O)[C@@]2(C)[C@H]3[C@@H](OC[C@]13C)[C@@H](OC(=O)c1ccccc1)[C@@]1(C)C3=C(C)[C@H](c4ccoc4)C[C@@H]3OC(=O)C[C@@H]12 [1-O-DEACETYLOHCHINOLIDE A],100,–,2.4
C/C=C(\C)C(=O)O[C@H]1C[C@@H](OC(C)=O)[C@@]2(C)CO[C@H]3[C@@H](OC(=O)c4ccccc4)[C@@]4(C)C5=C(C)[C@H](c6ccoc6)C[C@@H]5OC(=O)C[C@@H]4[C@]1(C)[C@@H]32 [1-O-DEACETYL-1-O-TIGLOYLOHCHINOLIDE A],100,–,29.7
C/C=C(\C)C(=O)O[C@@H]1[C@@H]2OC[C@]3(C)[C@H](OC(C)=O)C[C@H](O)[C@@](C)([C@@H]23)[C@H]2CC(=O)O[C@H]3C[C@@H](c4ccoc4)C(C)=C3[C@]12C [1-O-DEACETYLOHCHINOLIDE B],100,–,0.1
C/C=C(\C)C(=O)O[C@H]1C[C@@H](O)[C@@](C)(C=O)[C@@H]2[C@@H](OC(C)=O)[C@H]3O[C@@H]4C[C@@H](c5ccoc5)C(C)=C4[C@@]3(C)[C@@H](CC(=O)OC)[C@@]12C [OHCHINOLAL],100,inactive,–
C/C=C(\C)C(=O)O[C@@H]1[C@@H]2OC[C@]3(C)[C@H](OC(C)=O)C[C@H](OC(=O)c4ccccc4)[C@@](C)([C@@H]23)[C@H]2CC(=O)O[C@H]3C[C@@H](c4ccoc4)C(C)=C3[C@]12C [1-O-DEACETYL-1-O-BENZOYLOHCHINOLIDE B],100,–,33
O=c1[nH]cc(F)c(=O)[nH]1 [FLUOROURACIL],–,–,5.4
C/C=C(\C)C(=O)O[C@@H]1[C@@H]2OC[C@]3(C)[C@H](OC(C)=O)C[C@H](OC(C)=O)[C@@](C)([C@@H]23)[C@H]2CC(=O)O[C@H]3C[C@@H](c4ccoc4)C(C)=C3[C@]12C [OHCHNOLIDE B],100,–,40.5

# Source: ChEMBL document CHEMBL1148898, “New ring C-seco limonoids from Brazilian Melia azedarach and their cytotoxic activity” (J Nat Prod, 2004)
